One data set concerns the target DNA gyrase subunit B (Staphylococcus aureus, UniProt P0A0K8). Briefly: Inhibition of Staphylococcus aureus DNA gyrase B ATPase activity.
A short description of data set [1]: Cytotoxicity against human HEK293 cells assessed as reduction in cell viability at 100 uM after 72 hrs by MTT assay. Format: cell-based. Particulars: read-out: INH. In a few lines: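 HEK-293 cells were seeded at 5000 per well and left 24 h, then washed. They were exposed to 100 µM in RPMI + 5% FBS + 1% penicillin/streptomycin, with final DMSO ≤0.5%, for 72 h at 37 °C in 5% CO2. DMSO-treated cultures served as controls. Viability was read by MTT at 570 nm, in triplicate, as percentage inhibition.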

Another data set deals with DNA gyrase (Staphylococcus aureus, UniProt P0A0K8+P20831). Briefly: Inhibition of Staphylococcus aureus DNA gyrase-mediated supercoiling of relaxed DNA using pBR 322 as substrate by agarose gel electrophoresis analysis. Format: protein-complex assay.
DNA gyrase, sequence (P0A0K8 whole entry): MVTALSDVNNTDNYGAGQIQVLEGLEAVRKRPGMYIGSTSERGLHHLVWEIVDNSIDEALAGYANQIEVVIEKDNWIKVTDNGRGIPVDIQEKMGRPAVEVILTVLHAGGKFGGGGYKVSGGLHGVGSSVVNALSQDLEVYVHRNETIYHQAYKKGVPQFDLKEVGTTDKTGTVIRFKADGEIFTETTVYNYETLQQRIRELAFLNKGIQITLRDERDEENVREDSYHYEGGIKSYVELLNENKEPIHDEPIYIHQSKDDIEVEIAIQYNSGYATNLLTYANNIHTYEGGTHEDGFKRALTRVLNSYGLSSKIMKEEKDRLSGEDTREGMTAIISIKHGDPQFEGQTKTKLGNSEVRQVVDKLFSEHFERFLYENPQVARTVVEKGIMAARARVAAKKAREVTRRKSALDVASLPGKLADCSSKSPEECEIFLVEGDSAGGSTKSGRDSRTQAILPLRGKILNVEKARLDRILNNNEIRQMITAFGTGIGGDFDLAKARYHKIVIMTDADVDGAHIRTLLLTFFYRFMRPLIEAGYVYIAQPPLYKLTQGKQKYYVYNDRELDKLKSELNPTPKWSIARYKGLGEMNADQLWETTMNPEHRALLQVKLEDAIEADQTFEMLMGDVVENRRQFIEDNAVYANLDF
DNA gyrase, sequence (P20831 whole entry): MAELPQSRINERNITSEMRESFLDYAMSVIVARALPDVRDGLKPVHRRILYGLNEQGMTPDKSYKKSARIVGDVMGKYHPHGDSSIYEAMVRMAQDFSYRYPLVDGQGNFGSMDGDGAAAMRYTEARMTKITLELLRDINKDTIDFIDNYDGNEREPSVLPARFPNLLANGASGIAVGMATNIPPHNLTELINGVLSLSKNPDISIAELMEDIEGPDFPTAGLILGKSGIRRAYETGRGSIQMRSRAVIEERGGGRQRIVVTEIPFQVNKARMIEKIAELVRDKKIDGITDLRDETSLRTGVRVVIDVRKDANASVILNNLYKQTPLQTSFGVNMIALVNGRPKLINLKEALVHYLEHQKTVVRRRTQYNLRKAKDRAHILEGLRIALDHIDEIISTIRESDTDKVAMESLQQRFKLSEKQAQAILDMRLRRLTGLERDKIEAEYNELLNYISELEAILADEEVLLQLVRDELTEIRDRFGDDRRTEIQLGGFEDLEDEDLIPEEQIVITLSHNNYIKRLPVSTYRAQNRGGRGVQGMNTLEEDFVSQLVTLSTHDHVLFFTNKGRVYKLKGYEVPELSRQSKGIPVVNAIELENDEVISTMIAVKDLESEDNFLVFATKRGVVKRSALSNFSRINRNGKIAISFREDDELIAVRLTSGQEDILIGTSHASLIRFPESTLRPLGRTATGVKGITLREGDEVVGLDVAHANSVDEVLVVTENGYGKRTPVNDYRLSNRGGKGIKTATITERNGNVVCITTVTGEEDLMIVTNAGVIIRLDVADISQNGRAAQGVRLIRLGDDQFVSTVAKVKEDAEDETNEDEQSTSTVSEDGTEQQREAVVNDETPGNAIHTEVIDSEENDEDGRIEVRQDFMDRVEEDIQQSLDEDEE
Data set [2] relates to Staphylococcus aureus. The data set is described as follows: Inhibition of biofilm formation in methicillin-resistant Staphylococcus aureus MTCC 96 after 24 hr incubation by tissue culture plate method. Particulars: MTCC 96, 24 h.
Data set [3] concerns Staphylococcus aureus. The data set is described as follows: Antimicrobial activity against Staphylococcus aureus MTCC 3160 after 16 to 24 hrs by agar dilution method. Format: functional. In short, it runs like this: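 MIC by agar dilution per CLSI on Mueller-Hinton agar. Overnight colonies were suspended to about 10^6 cfu/mL, and 1 mL was added to 19 mL medium. Compounds were made up in 0.9% saline and tested over about 10 doubling dilutions, 100 µM to 0.1 µM. Plates ran 16-20 h at 35 °C in ambient air. MIC was the lowest concentration preventing visible growth.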
For orientation: Agar dilution tests growth on a series of plates holding different concentrations.

In data set [4] the test system is Staphylococcus aureus. The data set is described as follows: Antimicrobial activity against methicillin-resistant Staphylococcus aureus MTCC 96 after 16 to 24 hrs by agar dilution method. It counts as functional. In a few lines:
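Agar dilution per CLSI guidelines on Mueller-Hinton agar. Overnight colonies suspended to about 10^6 cfu/mL, and 1 mL added to 19 mL medium. Stocks in 0.9% saline, tested over about 10 doubling dilutions from 100 µM to 0.1 µM. Plates incubated at 35 °C in ambient air for 16-20 h. MIC taken as the lowest concentration preventing visible growth.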

The structures appear in SMILES notation. Converted amounts (≈) assume the structure as drawn. A value given as a limit tells only on which side of the number the result lay.

What is called IC50 is the point on the concentration scale where inhibition reaches its midpoint. Lower therefore signals higher potency. For orientation: MIC means the smallest concentration in the dilution series that meets the test's criterion for growth inhibition.

DNA gyrase subunit B, sequence (P0A0K8 whole entry): as the sequence (P0A0K8 whole entry) above

As for `O=C(O)CCCC(=O)Nc1ccc(-c2nc3cc([N+](=O)[O-])ccc3[nH]2)cc1`, the IC50 at DNA gyrase subunit B amounted to 6.83 µM; at DNA gyrase it was 6.12 µM; with Staphylococcus aureus [2], 62.3 µM. The cytotoxicity at 72 h, 100 µM in data set [1] turned out to be 27.2%. Also, the MIC turned out to be 33.9 µM (≈ 12.5 µg/mL) with Staphylococcus aureus [3] and 44.1 µM (≈ 16.3 µg/mL) in the data set on Staphylococcus aureus [4].

As to `O=C(O)CSCC(=O)Nc1ccc(-c2nc3cc(F)ccc3[nH]2)cc1`, the IC50 against DNA gyrase subunit B was found to be 6.93 µM; at DNA gyrase, 4.8 µM; in the data set with Staphylococcus aureus [2], 59.1 µM. For the same compound, the cytotoxicity at 72 h, 100 µM in data set [1] was 20.6%. Besides, the values for the MIC against Staphylococcus aureus [3] and against Staphylococcus aureus [4] were 34.8 µM (≈ 12.5 µg/mL) and 17.3 µM (≈ 6.22 µg/mL), respectively.

Turning to `COC(=O)CCCC(=O)Nc1ccc(-c2nc3ccccc3[nH]2)cc1`, the values for the 50% inhibitory concentration (IC50) on DNA gyrase subunit B, against DNA gyrase and with Staphylococcus aureus [2] were 36.3 µM, 25 µM and greater than 100 µM, respectively. In data set [1], the cytotoxicity at 72 h, 100 µM was 9.7%. In addition, the MIC in the data set with Staphylococcus aureus [3] and with Staphylococcus aureus [4] was 148 µM (≈ 50 µg/mL) throughout.

For the compound `O=C(O)COCC(=O)Nc1ccc(-c2nc3cc([N+](=O)[O-])ccc3[nH]2)cc1`, the IC50 at DNA gyrase subunit B worked out at 8.51 µM; on DNA gyrase, 5.8 µM; in the data set on Staphylococcus aureus [2], 83.2 µM. Also, in data set [1], the cytotoxicity at 72 h, 100 µM turned out to be 31.3%. Moreover, the figures for the MIC in the data set on Staphylococcus aureus [3] and against Staphylococcus aureus [4] were 33.8 µM (≈ 12.5 µg/mL) and 47 µM (≈ 17.4 µg/mL), respectively.

As to `O=C(O)CSCC(=O)Nc1ccc(-c2nc3cc(Cl)ccc3[nH]2)cc1`, the values for the IC50 against DNA gyrase subunit B, on DNA gyrase and with Staphylococcus aureus [2] were 13.8 µM, 12.1 µM and 9.72 µM, respectively. Besides, in data set [1], the cytotoxicity at 72 h, 100 µM turned out to be 23%. In addition, the minimal inhibitory concentration (MIC) in the data set with Staphylococcus aureus [3] and in the data set with Staphylococcus aureus [4] was 4.15 µM (≈ 1.56 µg/mL) throughout.

For `O=C(O)CCCCC(=O)Nc1ccc(-c2nc3cccnc3[nH]2)cc1`, the IC50 came to 2.9 µM against DNA gyrase subunit B, 2.1 µM on DNA gyrase and 15.7 µM in the data set on Staphylococcus aureus [2]. The cytotoxicity at 72 h, 100 µM in data set [1] stood at 22.7%. The MIC with Staphylococcus aureus [3] stood at 4.61 µM (≈ 1.56 µg/mL); in the data set on Staphylococcus aureus [4], 9.23 µM (≈ 3.12 µg/mL).

`O=C(O)CCCC(=O)Nc1ccc(-c2nc3cc(Cl)ccc3[nH]2)cc1`: the IC50 against DNA gyrase subunit B was 9.85 µM; against DNA gyrase, 9.13 µM; in the data set on Staphylococcus aureus [2], greater than 100 µM. Also, in data set [1], the cytotoxicity at 72 h, 100 µM was 45.5%. The minimum inhibitory concentration (MIC) came to 34.9 µM (≈ 12.5 µg/mL) with Staphylococcus aureus [3] and 69.8 µM (≈ 25 µg/mL) with Staphylococcus aureus [4].

Regarding `CCc1cc(=O)nc(SCC(=O)Nc2cccc(C(=O)O)c2)[nH]1`, the IC50 at DNA gyrase subunit B was 65 µM; against DNA gyrase, greater than 50 µM.

In the case of `Cc1cc2ncn(CC(O)COc3cccc(C(=O)O)c3)c2cc1C` (stereo unspecified), the 50% inhibitory concentration (IC50) was determined as 12.9 µM at DNA gyrase subunit B and 3.13 µM on DNA gyrase.

In the case of `O=C(O)CCCC(=O)Nc1ccc(-c2nc3cccnc3[nH]2)cc1`, the IC50 at DNA gyrase subunit B came to 18.5 µM; at DNA gyrase it was 6.98 µM; in the data set on Staphylococcus aureus [2], 88.1 µM. In addition, the cytotoxicity at 72 h, 100 µM in data set [1] is 33.8%. Also, the MIC against Staphylococcus aureus [3] and with Staphylococcus aureus [4] was 38.5 µM (≈ 12.5 µg/mL) throughout.

On to `O=C(O)CCC(=O)Nc1ccc(-c2nc3cccnc3[nH]2)cc1`, for which the IC50 against DNA gyrase subunit B worked out at 9.23 µM; against DNA gyrase, 3.13 µM; in the data set with Staphylococcus aureus [2] it was 29.4 µM. Further, the cytotoxicity at 72 h, 100 µM in data set [1] stood at 31.1%. The MIC worked out at 20.1 µM (≈ 6.25 µg/mL) against Staphylococcus aureus [3] and 10.1 µM (≈ 3.12 µg/mL) with Staphylococcus aureus [4].

For `O=C(O)CCC(=O)Nc1ccc(-c2nc3cc([N+](=O)[O-])ccc3[nH]2)cc1`, the results for the 50% inhibitory concentration (IC50) against DNA gyrase subunit B, against DNA gyrase and in the data set on Staphylococcus aureus [2] were 17.5 µM, 8.32 µM and 27.9 µM, respectively. The cytotoxicity at 72 h, 100 µM in data set [1] turned out to be 24.6%. The MIC against Staphylococcus aureus [3] and against Staphylococcus aureus [4] was 17 µM (≈ 6.01 µg/mL) each time.

Turning to `CCOc1cc(/C=C(\C#N)c2nc3ccc(C)cc3[nH]2)ccc1OCC(=O)O`, the IC50 at DNA gyrase subunit B was 82.1 µM; at DNA gyrase, greater than 50 µM.

`Cc1sc2nc(SCC(=O)Nc3cccc(C(=O)O)c3)nc(O)c2c1C`: the results for the IC50 against DNA gyrase subunit B and against DNA gyrase were 17.3 µM and 8.22 µM, respectively.

On to `O=C(O)COCC(=O)Nc1ccc(-c2nc3cc(F)ccc3[nH]2)cc1`, for which the IC50 against DNA gyrase subunit B was found to be 6.12 µM; at DNA gyrase it was 2.9 µM; with Staphylococcus aureus [2] it was 19.6 µM. Besides, in data set [1], the cytotoxicity at 72 h, 100 µM was determined as 14.5%. For the same compound, the MIC in the data set with Staphylococcus aureus [3] and in the data set with Staphylococcus aureus [4] was 9.1 µM (≈ 3.12 µg/mL) each time.

In the case of `O=C(O)CC(=O)Nc1ccc(-c2nc3cc(Cl)ccc3[nH]2)cc1`, the values for the IC50 against DNA gyrase subunit B, on DNA gyrase and in the data set on Staphylococcus aureus [2] were 26.3 µM, 18.2 µM and greater than 100 µM, respectively. Moreover, the cytotoxicity at 72 h, 100 µM in data set [1] is 25.6%. Also, the MIC against Staphylococcus aureus [3] and with Staphylococcus aureus [4] was 75.8 µM (≈ 25 µg/mL) in each case.

With `O=C(O)CSCC(=O)Nc1ccc(-c2nc3ccccc3[nH]2)cc1`, the IC50 against DNA gyrase subunit B stood at 22.8 µM; against DNA gyrase, 12.5 µM; with Staphylococcus aureus [2], 82.1 µM. For the same compound, in data set [1], the cytotoxicity at 72 h, 100 µM came out at 13.1%. The MIC in the data set with Staphylococcus aureus [3] worked out at 73.3 µM (≈ 25 µg/mL); against Staphylococcus aureus [4], 37.6 µM (≈ 12.8 µg/mL).

`O=c1nc(/C=C/c2ccc(/C=C/c3cc(C(F)(F)F)[nH]c(=O)n3)cc2)cc(C(F)(F)F)[nH]1`: the IC50 at DNA gyrase subunit B stood at 42.2 µM; on DNA gyrase, 24.9 µM.

Take `O=C(O)CC(=O)Nc1ccc(-c2nc3cc(F)ccc3[nH]2)cc1`: the IC50 against DNA gyrase subunit B was 13.4 µM; against DNA gyrase, 16.3 µM; in the data set with Staphylococcus aureus [2] it was greater than 100 µM. For the same compound, the cytotoxicity at 72 h, 100 µM in data set [1] worked out at 18.1%. The MIC against Staphylococcus aureus [3] and with Staphylococcus aureus [4] was 79.8 µM (≈ 25 µg/mL) each time.

For the compound `COc1ccc2[nH]c(-c3ccc(NC(=O)CCCCC(=O)O)cc3)nc2c1`, the concentration for half-maximal inhibition (IC50) at DNA gyrase subunit B was found to be 22.9 µM; on DNA gyrase it was 12.5 µM; with Staphylococcus aureus [2] it was 71.1 µM. Further, the cytotoxicity at 72 h, 100 µM in data set [1] was determined as 29.4%. Moreover, the MIC in the data set on Staphylococcus aureus [3] is 68 µM (≈ 25 µg/mL); against Staphylococcus aureus [4], 34.1 µM (≈ 12.5 µg/mL).

As for `O=C(O)CCCCC(=O)Nc1ccc(-c2nc3cc(F)ccc3[nH]2)cc1`, the IC50 at DNA gyrase subunit B is 15.3 µM; on DNA gyrase, 7.1 µM; in the data set on Staphylococcus aureus [2], greater than 100 µM. Moreover, the cytotoxicity at 72 h, 100 µM in data set [1] is 29%. Also, the MIC against Staphylococcus aureus [3] was 35.2 µM (≈ 12.5 µg/mL); against Staphylococcus aureus [4], 59.3 µM (≈ 21.1 µg/mL).

`COC(=O)CCCC(=O)Nc1ccc(-c2nc3cc(F)ccc3[nH]2)cc1`: the IC50 at DNA gyrase subunit B was 18.6 µM; on DNA gyrase, 10.7 µM; with Staphylococcus aureus [2], 59.3 µM. The cytotoxicity at 72 h, 100 µM in data set [1] is 33.8%. The MIC in the data set with Staphylococcus aureus [3] is 70.3 µM (≈ 25 µg/mL); against Staphylococcus aureus [4] it was 32.2 µM (≈ 11.4 µg/mL).

For `CNc1cc(CCNC(=O)c2ccc3oc(O)nc3c2)nc(-c2ccncc2)n1`, the half-maximal inhibitory concentration (IC50) on DNA gyrase subunit B was 92.1 µM; against DNA gyrase it was greater than 50 µM.

On to `O=C(O)CCCC(=O)Nc1ccc(-c2nc3ccccc3[nH]2)cc1`, for which the results for the IC50 against DNA gyrase subunit B and at DNA gyrase were 12.6 µM and 2.9 µM, respectively.

The compound `CO[C@@H]1[C@@H](OC(N)=O)[C@@H](O)[C@H](Oc2ccc3c(O)c(NC(=O)c4ccc(O)c(CC=C(C)C)c4)c(=O)oc3c2C)OC1(C)C` [NOVOBIOCIN] yielded an MIC against Staphylococcus aureus [3] of 0.25 µM (≈ 0.153 µg/mL). This counts as sub-micromolar.

Consider `CC(Cc1c[nH]c2ccccc12)NC(=O)CSS(=O)(=O)O` (stereo unspecified), for which the IC50 was 89.9 µM on DNA gyrase subunit B and greater than 50 µM against DNA gyrase.

On to `O=C(O)CCC(=O)Nc1ccc(NC(=O)c2ccco2)cc1`, for which the IC50 at DNA gyrase subunit B came out at 12.9 µM; against DNA gyrase it was 3.13 µM.

Turning to `CC(=O)Nc1ccc(OCC[n+]2ccc(CCS(=O)(=O)[O-])cc2)cc1`, the IC50 against DNA gyrase subunit B was determined as 77.1 µM; against DNA gyrase it was 45.1 µM.

As for `O=C(O)c1cn(C2CC2)c2cc(N3CCNCC3)c(F)cc2c1=O` [CIPROFLOXACIN], the IC50 in the data set with Staphylococcus aureus [2] worked out at 16.9 µM.

As to `Cc1sc2nc(SCC(=O)Nc3ccc(Cl)c(C(=O)O)c3)nc(O)c2c1C`, the half-inhibitory concentration (IC50) against DNA gyrase subunit B was 77.3 µM; at DNA gyrase, greater than 50 µM.

Source of the values: ChEMBL document CHEMBL3352166, “Structure-guided design and development of novel benzimidazole class of compounds targeting DNA gyraseB enzyme of Staphylococcus aureus” (Bioorg Med Chem, 2014).
